UBC9 SUMO inh = inhibitors of human SUMOylation (UBC9); actives 0.36% (n = 290,000); HTRF SUMOylation assay, SAE1/SAE2 + UBC9, in vitro; inhibition, % at 35 µM; in the data active = inhibition above about 50%, passing the limit was not always enough; inconclusive = no clear call, values can overlap the other calls
Apaf-1 inh = human Apaf-1 inhibition | O14727 | reconstituted apoptosome caspase-3 activity, DEVD-Rh110 fluorescence | inhibition, % at 20 µM | actives 0.71% (n = 330,000); active = inhibition of at least 40% at 20 µM;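 also: plate controls were DMSO wells for no effect and DEVD-CHO caspase inhibitor wells for full effect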
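System – cell-free apoptosome with Apaf-1, procaspase-3 and caspase-9 · Buffer or medium – pH 7.5 Hepes buffer with CHAPS, BSA, DTT · Also added – cytochrome c with DEVD-Rh110 · Times – 30 min compound preincubation, 50 min activation, room temperature · Technique – Rh110 fluorescence intensity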
GASC-1 inh = human JMJD2C demethylase inhibition. Q9H3R0. GST-JMJD2C(1-420) H3K9me3 demethylation, DELFIA europium. inhibition, % at 2.35 µM. actives 0.069% (n = 330,000). AID 2099;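 active = more than half of a compound's replicate wells show inhibition beyond 50%, single wells judged on their own value; inconclusive = some, but no more than half, of replicates pass 50% inhibition; inactive = no replicate passes 50% inhibition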;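 also: signal counts dimethyl H3K9 product captured on neutravidin plate; 0% = median of DMSO wells and 100% = 0.3 times that DMSO median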
TDP2 inh = TDP2 (human) inhibition, absorbance primary screen; AID 720702; actives 0.34% (n = 370,000); recombinant TDP2, T5PNP hydrolysis, p-nitrophenol absorbance 415 nm; inhibition, % at 12.8 µM;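 active = inhibition above the mean of all tested compounds plus 3 SD, set per campaign, cut at about 25% in these data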;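 also: 0% = DMSO with enzyme and 100% = buffer with substrate but no TDP2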
Target sequence (O95551 whole entry, looked up): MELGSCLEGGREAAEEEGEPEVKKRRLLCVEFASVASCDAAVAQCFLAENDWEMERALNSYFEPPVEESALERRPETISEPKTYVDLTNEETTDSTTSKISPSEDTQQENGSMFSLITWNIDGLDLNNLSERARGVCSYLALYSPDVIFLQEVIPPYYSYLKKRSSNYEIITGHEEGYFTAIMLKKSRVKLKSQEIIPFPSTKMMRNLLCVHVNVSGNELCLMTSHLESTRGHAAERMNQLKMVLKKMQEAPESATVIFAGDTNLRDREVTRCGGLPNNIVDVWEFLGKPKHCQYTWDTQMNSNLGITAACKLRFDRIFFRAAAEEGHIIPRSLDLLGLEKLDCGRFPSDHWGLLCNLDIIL
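Test system: human TDP2 enzyme; Input: 120 nM TDP2 per well; Buffer or medium: Mg2+-containing Tris-HCl buffer, pH 7.5; Reagent: 5 mM T5PNP; Dosing: 12.8 µM single point, 1% DMSO; Incubation: reaction 2 h, 37 °C; Detection: p-Nitrophenol epi absorbance; Read-out: % inhibition relative to enzyme-containing and enzyme-free wells; Replicates: single well per compound.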
GSTO1 counter = counter-screen for RBBP9 inhibitors: inhibitors of human GSTO1. actives 1.1% (n = 300,000). inhibition, % at 5.96 µM. recombinant GSTO1, activity-based probe fluorescence polarization;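 active = inhibition above the campaign mean inhibition plus 3 SD, cut at about 35% in these data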;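 also: 0% = GSTO1-1 with DMSO and 100% = wells lacking GSTO1-1 enzyme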
Target sequence (P78417 whole entry, looked up): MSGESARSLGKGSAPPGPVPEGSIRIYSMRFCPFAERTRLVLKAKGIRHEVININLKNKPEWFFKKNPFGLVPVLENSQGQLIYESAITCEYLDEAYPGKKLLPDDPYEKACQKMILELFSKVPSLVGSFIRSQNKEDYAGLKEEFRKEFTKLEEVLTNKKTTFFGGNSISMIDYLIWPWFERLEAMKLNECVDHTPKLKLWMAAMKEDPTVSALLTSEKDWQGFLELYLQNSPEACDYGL
PAD4 inh = inhibitors of human PAD4. recombinant PAD4, RCA probe fluorescence polarization. inhibition, % at 6.36 µM. actives 0.41% (n = 330,000). AID 485272;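 active = percent inhibition above a cutoff equal to the mean of all tested compounds plus 3 SD, cut at about 15% in these data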;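 also: 0% = PAD4 with RCA probe and DMSO and 100% = probe without PAD4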
* = called active by the depositor; i = inactive; ? = inconclusive; · = no result shown. Rows were chosen to be rich in hits. Some 1.6% of all compounds tested hit in one or more screens of this group.

SMILES	UBC9 SUMO inh	Apaf-1 inh	GASC-1 inh	TDP2 inh	GSTO1 counter	PAD4 inh
N#CCC[C@@H]1CC[C@]2(CCCN(Cc3ccc(Br)cc3)C2)O1	·	·	·	-7	·	·
COC(=O)[C@]12C[C@H](CC(=O)N3CCCC3)C(=O)N(Cc3cccc4ccccc34)C1=C[C@H](C1CCCC1)O[C@@H]2C	·	·	·	0	·	·
Oc1ccc(Br)cc1CNc1cnc2ccccc2c1	-4	11	4	15	-1	-5
c1ccc(Cn2ccc3ccc(-c4ccc5ccn(Cc6cccc(-c7cccs7)c6)c5c4)cc32)cc1	·	·	·	15	·	·
COC(=O)CN(Cc1cn(Cc2ccccc2)nn1)S(=O)(=O)c1ccccc1Br	·	·	·	2	·	·
CCCCNC(=O)CC1Nc2ccccc2NC1=O (stereo not drawn)	4	3	-2	-2	0	-5
O=c1c2cc(N3CCOCC3)ccc2[nH]c(=S)n1Cc1ccccc1Cl	12	9	5	0	10	-1
CCCCN1CC(=O)N2[C@H](C[C@@]3(C)c4ccccc4N(S(=O)(=O)c4ccccc4)[C@@H]23)C1=O	·	·	·	5	·	·
O=C1c2ccccc2C(=O)c2c1cccc2N(CCO)CCO	-6	8	3	19	1	-1
O=S(=O)(c1cc(Cl)ccc1Cl)N1CCc2ccccc21	-26	·	0	2	7	-2
N#Cc1c(-c2ccccc2)cc(-c2ccco2)c(C#N)c1N	53*	·	·	·	·	·
O=c1c2ccccc2nc2n1CCC2	73*	-1	19	9	4	6
O=C1CC(=O)N(Cc2ccco2)C(=O)N1	27	9	52*	16	37*	-4
COc1cc(OC)c2c(-c3ccccc3)cc(=O)oc2c1C(CC(=O)N1CCOCC1)c1ccc2c(c1)OCO2 (stereo not drawn)	12	18	-5	-13	10	-6
COCCCNC(=O)C[C@H]1C[C@@]2(C(=O)OC)C(=C[C@H](C(C)C)O[C@@H]2C2CC2)N(CCc2ccc(OC)c(OC)c2)C1=O	·	·	·	-5	·	·
O=C(O)c1cc(O)ccc1O	·	·	·	7	·	·
O=c1c2ccccc2sn1-c1ccc(S(=O)(=O)N2CCCC2)cc1	4	-15	-2	-8	3	23*
N#Cc1c(N)sc(=S)c2c1CCN(Cc1ccccc1)C2	67*	96*	·	·	51*	54*
COc1cc(CNCCNC(=O)c2cccs2)cc(OC)c1OC	10	1	-1	28*	4	-1
O=C(OC12CCCN(C1)/C(=C/c1cccc(Cl)c1)C2)c1ccc(F)cc1 (stereo not drawn)	·	·	·	-5	·	·
NS(=O)(=O)c1ccc(Nc2ccc([N+](=O)[O-])c3nonc23)cc1	-6	12	7	-4	37*	-3
COc1ccc(/C=C2\C(=O)ON=C2c2ccccc2)cc1	14	-1	?	-10	17	-1
COc1ccc(S[C@]2(C(=O)N3CCN(c4ncccn4)CC3)CC(=O)N(c3ccccc3)[C@@H]2c2ccc(OC)cc2)cc1	·	·	·	-7	·	·
CC1CCCC(NC(=O)NC(=O)CCl)C1C (stereo not drawn)	16	-30	-15	-6	99*	-2
O=C(N/N=C/c1ccc(-c2ccc([N+](=O)[O-])cc2)o1)[C@H]1C[C@@H]1c1ccccc1	4	-19	3	-3	6	3
SMILES	UBC9 SUMO inh	Apaf-1 inh	GASC-1 inh	TDP2 inh	GSTO1 counter	PAD4 inh
O=C(OCn1ncc(Br)c(Br)c1=O)c1ccc(F)cc1	-80	4	11	·	36*	26*
N#Cc1c2ccc(OCC(N)=O)cc2n2ccccc12	62*	15	96	8	18	-2
CCOC(=O)N1CCc2[nH]c3ccc(C)cc3c2C1	-8	9	-13	21	8	1
O=C(O)c1cc(O)c2c(c1)C(=O)c1cccc(O)c1C2=O	32	-1	-46	0	50*	-3
CC(C)CC(O)(CC(C)C)c1cn(C(=O)N(c2ccccc2)c2ccccc2)nn1	·	·	·	7	·	·
COC(=O)[C@]1(C)N[C@H](CN(C)S(=O)(=O)c2ccc(C)cc2)[C@@H]2C(=O)N(Cc3ccccc3)C(=O)[C@@H]21	·	0	62*	2	·	4
COc1ccc(OC)c(CN2CCC(C(=O)N(C)CCc3ccc(OC)c(OC)c3)CC2)c1	11	-1	11	-1	0	-4
COC/C=C/C1=CC2=CC(=O)C(C)(O)C(=O)C2=CO1 (stereo not drawn)	·	6	12	·	42*	1
CCN(CC(=O)Nc1ccccc1OC)C(=O)CN1C(=O)NC(C)(c2ccccc2)C1=O (stereo not drawn)	·	49*	-5	1	·	1
Cc1cc(C(=O)N/N=C/c2cc(Br)ccc2OC(=O)c2ccc(Br)cc2)n[nH]1	67*	-9	3	·	4	-2
COC1=C(OC)C(=O)C(CCCCCCCCCCO)=C(C)C1=O	-16	·	·	-4	·	·
CCCN1CCS(=O)(=O)N(Cc2cn(Cc3ccc(Cl)cc3)nn2)C(C(=O)OC)C1 (stereo not drawn)	·	·	·	0	·	·
Cc1ccc2c(c1C)NC(C(=O)O)C1CC=CC21 (stereo not drawn)	58*	26	-19	·	51*	2
CC(C)[C@H](NC(=O)OC(C)(C)C)C(=O)N1CCC(Oc2cccnc2)CC1	·	·	·	0	·	·
COc1ccc(CN2CCCCC2C)c(C)c1C (stereo not drawn)	-2	-21	50*	5	0	-5
O=C(OCc1cc(Cl)ccc1OC(F)F)c1ccc([N+](=O)[O-])o1	11	66*	7	·	18	-12
COC(=O)CCCC1=CC2=CC(=O)C(C)(OC(=O)c3ccc(Cl)nc3)C(=O)C2=CO1 (stereo not drawn)	·	-2	3	·	35*	5
N#Cc1cccc(NC(=O)CSc2ccc3c4c(cccc24)C(=O)c2ccccc2-3)c1	11	·	-1	12	36*	7
CC(=O)n1cc(N(C(=O)CCl)c2ccc(C)cc2)c2ccccc21	9	6	-12	7	70*	12
COc1ccc(OCC(=O)NNC(=O)c2ccc3c(=O)n4c(nc3c2)CCC4)cc1	-1	-8	-5	13	37*	-3
N#Cc1ccc(CSc2nc3sc4c(c3c(=O)n2-c2ccc(Br)cc2)CCCC4)cc1	·	·	·	3	·	·
O=C(CCN1C(=O)C2CC=CCC2C1=O)Nc1cc(C(F)(F)F)ccc1N1CCCC1 (stereo not drawn)	·	-5	0	4	36*	1
O=C(CN1CCN(c2nc(-c3ccccc3)cs2)CC1)Nc1ccc(Cl)cc1	·	·	·	11	·	·
Cc1nn(C)c(C)c1N1C(=O)c2cccc3c(N)ccc(c23)C1=O	46	·	4	-1	12	31*
